This note sets out measurements from ChEMBL document CHEMBL1165858, “Synthesis and biological evaluation of beta-chloro vinyl chalcones as inhibitors of TNF-alpha and IL-6 with antimicrobial activity” (Eur J Med Chem, 2010).

In brackets after ≈: the same amount, converted by molar mass.

The subject of one series is Aspergillus niger. Briefly: Antibacterial activity against Aspergillus niger NCIM 545 after 72 hrs by disc diffusion method. Type of series: functional. To be noted: for MIC: Aspergillus niger, NCIM 545, 72 h. A digest of the protocol:
(§1)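 Agar disc diffusion against fungi. Fungi were maintained on potato dextrose agar at (25 ± 2) °C for five days before use. Compounds were dissolved in DMSO (10 mg/mL initial solutions) and loaded on discs placed on freshly seeded plates alongside a solvent control disc. Plates were held at 4 °C for 24 h for diffusion, then incubated at 37 ± 5 °C for 72 h. Zones of inhibition (mm) and MICs were recorded.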

Another series deals with Candida albicans. Briefly: Antibacterial activity against Candida albicans NCIM 3100 after 72 hrs by disc diffusion method. Type of series: functional. The conditions noted are these: for MIC: Candida albicans, NCIM 3100, 72 h. The method in brief:
as §1

For another series, the system named is Bacillus subtilis. Briefly: Antibacterial activity against Bacillus subtilis NCIM 2546 after 24 hrs by disc diffusion method. It counts as functional. To be noted: for MIC: Bacillus subtilis, NCIM 2546, 24 h. The method in brief:
(§2)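 Paper disc diffusion (6.25 mm Whatman no.1 discs, dry-heat sterilized at 140 °C for 1 h) loaded with compounds at different concentrations in DMSO. Discs were placed in triplicate on nutrient agar seeded with fresh bacterial culture and incubated at 37 °C for 24 h, with solvent and growth controls. Zones of inhibition (mm) and MIC, the concentration completely inhibiting growth, were recorded.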

For another series, the system named is Escherichia coli. Description: Antibacterial activity against Escherichia coli NCIM 2065 after 24 hrs by disc diffusion method. To be noted: for MIC: Escherichia coli, NCIM 2065, 24 h. It counts as functional. The method in brief: as §2
The subject of another series is Klebsiella pneumoniae. Briefly: Antibacterial activity against Klebsiella pneumoniae NCIM 5082 after 24 hrs by disc diffusion method. It counts as functional. To be noted: for MIC: Klebsiella pneumoniae, NCIM 5082, 24 h. The method in brief: as §2
Another series relates to Proteus vulgaris. Description: Antibacterial activity against Proteus vulgaris NCIM 2813 after 24 hrs by disc diffusion method. To be noted: for MIC: Proteus vulgaris, NCIM 2813, 24 h. Type of series: functional. The method in brief:
as §2

The next series has as its system Trichoderma viride. Description: Antibacterial activity against Trichoderma viride TT after 72 hrs by disc diffusion method. It counts as functional. To be noted: for MIC: Trichoderma viride, TT, 72 h. The method in brief: as §1
Another series has as its system Staphylococcus aureus. Briefly: Antibacterial activity against Staphylococcus aureus NCIM 2120 after 24 hrs by disc diffusion method. To be noted: for MIC: Staphylococcus aureus, NCIM 2120, 24 h. It counts as functional. The method in brief: as §2
Series [1] relates to THP-1. Description: Antiinflammatory activity in human THP1 cells assessed as inhibition of LPS-induced IL-6 secretion at 10 uM treated 30 mins before LPS challenge measured after 24 hrs by ELISA relative to control. It counts as functional. The method in brief: (§3)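 THP-1 cells were grown in RPMI 1640 with 10% FBS and penicillin/streptomycin, then differentiated with PMA. Compound or vehicle (0.5% DMSO) was added for 30 min at 37 °C, followed by LPS (E. coli 0127:B8, final 1 µg/mL). After 24 h at 37 °C in 5% CO2, TNF-α and IL-6 in the supernatants were quantified by ELISA. Values are the mean of n = 2.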

Series [2] can be described thus: Cytotoxicity against […] at 10 uM. It counts as cell-based.
Series [3] concerns THP-1. Briefly: Antiinflammatory activity in human THP1 cells assessed as inhibition of LPS-induced TNFalpha secretion at 10 uM treated 30 mins before LPS challenge measured after 24 hrs by ELISA relative to control. Type of series: functional. A digest of the protocol:
as §3

In another series the test system is Penicillium chrysogenum. Briefly: Antibacterial activity against Penicillium chrysogenum NCIM 707 after 72 hrs by disc diffusion method. It counts as functional. The conditions noted are these: for MIC: Penicillium chrysogenum, NCIM 707, 72 h. The method in brief: as §1
A further series concerns Aspergillus fumigatus. Briefly: Antibacterial activity against Aspergillus fumigatus NCIM 902 after 72 hrs by disc diffusion method. It counts as functional. The conditions noted are these: for MIC: Aspergillus fumigatus, NCIM 902, 72 h. The method in brief: as §1

Take `COc1cc(O)c(C(=O)/C=C/C=C(\Cl)c2ccc(Br)cc2)c(OC)c1`: the “inhibition zone (IZ)” value in the series with Aspergillus niger is reported as 14 mm; in the series with Candida albicans, 14 mm; in the series on Bacillus subtilis it was 18 mm; with Escherichia coli it was 15 mm; in the series on Klebsiella pneumoniae, 20 mm; with Proteus vulgaris it was 12 mm. Besides, the “inhibition zone (IZ)” value with Trichoderma viride is given as 18 mm; in the series on Staphylococcus aureus it was 14 mm; in the series with Penicillium chrysogenum, 18 mm; in the series with Aspergillus fumigatus, 20 mm. Also, the MIC in the series with Aspergillus niger is 50 µg/mL (≈ 118 µM); in the series with Candida albicans, 25 µg/mL (≈ 59 µM); against Bacillus subtilis, 25 µg/mL (≈ 59 µM); in the series with Escherichia coli, 50 µg/mL (≈ 118 µM); with Klebsiella pneumoniae, 25 µg/mL (≈ 59 µM); with Trichoderma viride, 25 µg/mL (≈ 59 µM). Also, the MIC in the series on Staphylococcus aureus was 50 µg/mL (≈ 118 µM); with Penicillium chrysogenum it was 25 µg/mL (≈ 59 µM); in the series with Aspergillus fumigatus, 25 µg/mL (≈ 59 µM). Further, the values for the inhibition at 10 µM in the series on THP-1 [1] and in the series with THP-1 [3] were 58% and 8%, respectively. For the same molecule, the Activity entry in series [2] was “Non-toxic”.
For the molecule `COc1cc(O)c(C(=O)/C=C/C=C(\Cl)c2ccc(Cl)cc2Cl)c(OC)c1`, the “inhibition zone (IZ)” value was 10 mm in the series with Aspergillus niger; 10 mm in the series with Candida albicans; 17 mm in the series with Bacillus subtilis; 14 mm with Escherichia coli; 15 mm in the series on Klebsiella pneumoniae; 19 mm with Proteus vulgaris. Moreover, the “inhibition zone (IZ)” value in the series on Trichoderma viride came to 18 mm; in the series on Staphylococcus aureus, 19 mm; with Penicillium chrysogenum, 17 mm; with Aspergillus fumigatus, 17 mm. Moreover, the MIC in the series on Bacillus subtilis is 50 µg/mL (≈ 121 µM); with Escherichia coli, 50 µg/mL (≈ 121 µM); against Klebsiella pneumoniae, 50 µg/mL (≈ 121 µM); with Proteus vulgaris it was 25 µg/mL (≈ 60.4 µM); with Trichoderma viride, 25 µg/mL (≈ 60.4 µM); with Staphylococcus aureus, 25 µg/mL (≈ 60.4 µM). In addition, the results for the MIC in the series with Penicillium chrysogenum and with Aspergillus fumigatus were 25 µg/mL (≈ 60.4 µM) and 50 µg/mL (≈ 121 µM), respectively. Also, the values for the inhibition at 10 µM in the series on THP-1 [1] and with THP-1 [3] were 67% and 0%, respectively. Moreover, in series [2], the Activity entry is on record as “Non-toxic”.
Turning to `COc1cc(O)c(C(=O)/C=C/C=C(\Cl)c2ccc(F)cc2)c(OC)c1`, the “inhibition zone (IZ)” value with Aspergillus niger turned out to be 17 mm; with Candida albicans it was 10 mm; in the series on Bacillus subtilis it was 22 mm; with Escherichia coli, 16 mm; with Klebsiella pneumoniae, 14 mm; in the series with Proteus vulgaris it was 18 mm. In addition, the “inhibition zone (IZ)” value worked out at 16 mm with Trichoderma viride, 14 mm with Staphylococcus aureus, 14 mm in the series on Penicillium chrysogenum and 14 mm in the series with Aspergillus fumigatus. In addition, the MIC worked out at 25 µg/mL (≈ 68.9 µM) against Aspergillus niger; 25 µg/mL (≈ 68.9 µM) in the series on Bacillus subtilis; 50 µg/mL (≈ 138 µM) against Escherichia coli; 50 µg/mL (≈ 138 µM) with Klebsiella pneumoniae; 25 µg/mL (≈ 68.9 µM) against Proteus vulgaris; 50 µg/mL (≈ 138 µM) in the series on Trichoderma viride. In addition, the minimal inhibitory concentration (MIC) in the series with Staphylococcus aureus, against Penicillium chrysogenum and against Aspergillus fumigatus was 50 µg/mL (≈ 138 µM) in each case. The inhibition at 10 µM in the series with THP-1 [1] was determined as 83%; in the series on THP-1 [3] it was 16%. Further, in [2], the Activity result is recorded as “Non-toxic”.
For the molecule `COc1cc(O)c(C(=O)/C=C/C=C(\Cl)c2ccc(Cl)cc2)c(OC)c1`, the “inhibition zone (IZ)” value with Aspergillus niger worked out at 16 mm; in the series on Candida albicans, 12 mm; in the series with Bacillus subtilis it was 20 mm; in the series on Escherichia coli, 15 mm; in the series with Klebsiella pneumoniae it was 18 mm; with Proteus vulgaris, 15 mm. Moreover, the “inhibition zone (IZ)” value was 15 mm in the series on Trichoderma viride, 18 mm in the series with Staphylococcus aureus, 12 mm in the series with Penicillium chrysogenum and 17 mm in the series on Aspergillus fumigatus. Further, the MIC turned out to be 50 µg/mL (≈ 132 µM) in the series with Aspergillus niger; 25 µg/mL (≈ 65.9 µM) against Bacillus subtilis; 50 µg/mL (≈ 132 µM) in the series with Escherichia coli; 25 µg/mL (≈ 65.9 µM) with Klebsiella pneumoniae; 50 µg/mL (≈ 132 µM) with Proteus vulgaris; 50 µg/mL (≈ 132 µM) with Trichoderma viride. Further, the MIC with Staphylococcus aureus and with Aspergillus fumigatus was 25 µg/mL (≈ 65.9 µM) each time. The inhibition at 10 µM in the series on THP-1 [1] worked out at 74%; with THP-1 [3] it was 13%. Also, the Activity result in series [2] is on record as “Non-toxic”.
With `C[C@@H]1C[C@H]2[C@@H]3CCC4=CC(=O)C=C[C@]4(C)[C@@]3(F)[C@@H](O)C[C@]2(C)[C@@]1(O)C(=O)CO` [DEXAMETHASONE], the inhibition at 10 µM in the series on THP-1 [1] stood at 90%; in the series on THP-1 [3], 69%. In addition, the Activity entry in series [2] was “Non-toxic”.
With GENTAMICIN [listing 1 of 2 here], the values for the inhibition zone (IZ) in the series with Bacillus subtilis, in the series on Klebsiella pneumoniae and with Proteus vulgaris were 24 mm, 22 mm and 18 mm, respectively.
As to `CC1(C)S[C@@H]2[C@H](NC(=O)Cc3ccccc3)C(=O)N2[C@H]1C(=O)O` [PENICILLIN G], the “inhibition zone (IZ)” value is on record as 22 mm with Bacillus subtilis; 18 mm with Escherichia coli; 21 mm in the series with Klebsiella pneumoniae; 22 mm in the series with Proteus vulgaris; 20 mm in the series with Staphylococcus aureus. Also, the MIC in the series with Bacillus subtilis, against Escherichia coli, in the series on Klebsiella pneumoniae, in the series on Proteus vulgaris and against Staphylococcus aureus was 25 µg/mL (≈ 74.8 µM) in each case. The Activity result in series [2] is “Non-toxic”.
With `COc1cccc(/C(Cl)=C/C=C/C(=O)c2c(O)cc(OC)cc2OC)c1`, the “inhibition zone (IZ)” value with Aspergillus niger was determined as 16 mm; in the series on Candida albicans, 13 mm; in the series on Escherichia coli, 10 mm; in the series on Klebsiella pneumoniae, 14 mm; in the series with Trichoderma viride it was 16 mm; in the series on Staphylococcus aureus, 15 mm. Also, the “inhibition zone (IZ)” value with Penicillium chrysogenum was 17 mm; in the series with Aspergillus fumigatus it was 16 mm. In addition, the MIC against Aspergillus niger worked out at 50 µg/mL (≈ 133 µM); against Klebsiella pneumoniae it was 50 µg/mL (≈ 133 µM); against Trichoderma viride it was 50 µg/mL (≈ 133 µM); in the series on Staphylococcus aureus, 50 µg/mL (≈ 133 µM); in the series with Penicillium chrysogenum, 25 µg/mL (≈ 66.7 µM); with Aspergillus fumigatus, 50 µg/mL (≈ 133 µM). The inhibition at 10 µM came to 39% in the series on THP-1 [1] and 11% in the series with THP-1 [3]. For the same molecule, the Activity entry in [2] is recorded as “Non-toxic”.
For the molecule GENTAMICIN [listing 2 of 2 here], in series [2], the Activity entry is reported as “Non-toxic”.
For the molecule `OC(Cn1cncn1)(Cn1cncn1)c1ccc(F)cc1F` [FLUCONAZOLE], the “inhibition zone (IZ)” value was determined as 20 mm with Aspergillus niger; 18 mm in the series on Candida albicans; 22 mm in the series with Trichoderma viride; 22 mm in the series with Penicillium chrysogenum; 20 mm in the series on Aspergillus fumigatus. The MIC in the series on Aspergillus niger, in the series with Candida albicans, against Trichoderma viride, in the series with Penicillium chrysogenum and in the series on Aspergillus fumigatus was 25 µg/mL (≈ 81.6 µM) in each case.
